Measured values from different studies.
Target: Protein kinase C eta type (PRKCH, Homo sapiens, UniProt P24723)

CN1CCN(c2cnc3c(C4CCN(C(=O)c5ccc(OC(F)(F)F)cc5N)CC4)ncnc3c2)CC1 — remaining binding (cell-free assay; competition with immobilised ligand; 1 µM): 86%
Cc1cnc(NC2CCOCC2)nc1-n1cnc(C(=O)NC(CN)c2cc(F)cc(Cl)c2)c1 (stereo not shown) — remaining activity (enzyme activity; inhibitor; radiometric; 1 µM): 100%
COc1cc(Cl)c(C(=O)N[C@@H](CN[C@H]2CC[C@@H](N)CC2)Cc2ccc(C#N)cc2)cc1-c1ccc(CN[C@H](C)c2ccc(C)cc2)o1 — remaining activity (enzyme activity; inhibitor; 1 µM): 104%
Cc1ccc(C(=O)NCc2ccsc2)cc1C#Cc1cn(C(C)C)c2ncnc(N)c12 — activity vs control (enzyme activity; inhibitor; 1 µM): 118%
C[C@@H]1CCN(c2nccc(-c3cnn4ncccc34)n2)C1 — remaining binding (binding; 1 µM): 83%
CCS(=O)(=O)c1cc2cc(C[C@](O)(CC(C)(C)c3ccc(F)cc3C(N)=O)C(F)(F)F)[nH]c2cn1 — remaining binding (cell-free assay; competition with immobilised ligand; 1 µM): 94%
O=C(Nc1cnn(-c2csc(C(=O)NC3COC3)c2)c1)Nc1ccccc1Cl — remaining activity (enzyme activity; inhibitor; 5 µM): 103%
COc1cc2ncnc(Nc3ccc(Oc4ccccc4)cc3C)c2cc1OC — inhibition (enzyme activity; inhibitor; 1 µM): 7%
CNC(=O)c1ccc(Nc2ncc(C(F)(F)F)c(NCc3nccnc3N(C)S(C)(=O)=O)n2)cc1 — remaining binding (cell-free assay; competition with immobilised ligand; 0.1 µM): 86%
Cc1cc(NC(=O)c2cccc3cc(-c4cccc5[nH]nc(N)c45)ccc23)ccc1F — activity vs control (enzyme activity; inhibitor; 0.1 µM): 109%
CN1CC(Oc2cnc(C#N)cc2-c2ccn3nc(NC(=O)C4CC4)cc3c2)C1 — inhibition (enzyme activity; inhibitor; 1 µM): -11%
COc1cc(-c2cc(-c3ccc(N4CCNCC4)cc3)cnc2C)cc(OC)c1OC — inhibition (enzyme activity; inhibitor; 0.1 µM): 2%
Cn1cnc(Br)c1C1=CN(c2ncnc3[nH]cnc23)CCS1 — inhibition (enzyme activity; inhibitor; radiometric; 2 µM): 91.8%
CC(C)(O)c1cncc(-c2nc3ccc(F)cc3n2C2CC2)c1 — remaining binding (cell-free assay; competition with immobilised ligand; 1 µM): 98%
Cc1sc(C(=O)NC2COC2)cc1-n1cc(NC(=O)Nc2c(F)cccc2Cl)cn1 — remaining activity (enzyme activity; inhibitor; 10 µM): 91.6%
CNCc1ccccc1-c1csc([C@H](C)Nc2nc(C)nc3cc(OC)c(OC)cc23)c1 — remaining binding (cell-free assay; competition with immobilised ligand; 1 µM): 100%
CNC(=O)c1cc(Oc2ccc(NC(=O)Nc3ccc(Cl)c(C(F)(F)F)c3)cc2)ccn1 — inhibition (enzyme activity; inhibitor; 10 µM): 0%
CS(=O)(=O)NCC[C@H](NC(=O)c1cncc2c1cnn2-c1ccc(F)cc1)c1ccnc(S(C)(=O)=O)c1 — remaining binding (cell-free assay; competition with immobilised ligand; 1 µM): 80%
Cn1cncc1C1=CN(c2ncnc3[nH]cnc23)CCS1 — inhibition (enzyme activity; inhibitor; radiometric; 2 µM): 83.6%
